Most compounds without a hit are left out; they make up all but 3.8% or so of the library.
Hep lipid drop – modulators of hepatic lipid droplet formation; AML12 mouse hepatocytes, oleate lipid droplets, BODIPY imaging; inhibition, % at 6.5 µM; actives 0.4% (n = 240,000);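 active means lipid droplet intensity inhibited by at least 50%, with more than 500 cells counted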
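Assay system: AML12 mouse liver cells | Compound dosing: One dose, 6.5 µM compound | Read-out basis: Droplet intensity reduction, % inhibition | Measured by: Fluorescence imaging, 20x objective, two fields per well | Schedule: Overnight treatment with compound plus oleate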
HSP90 inh – HSP90 refolding inhibition in rabbit reticulocyte lysate; luciferase refolding luminescence, 3 h; actives 0.91% (n = 290,000); inhibition, % at 5.6 µM;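 active means inhibition above the screen-wide mean plus 3 SD, computed separately per campaign, cut at about 16% in these data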;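 further: 0% = DMSO wells and 100% = 60 µM geldanamycin wells; inhibitors lower the luminescence because luciferase stays unfolded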
HSF1 inh – HSF1 inhibition | NIH3T3-HGL HSE-luciferase, MG132-induced, luminescence 8 h; stronger effect = lower value | activity change, negative = inhibition, % at 7.5 µM (by protocol) | actives 0.77% (n = 300,000) | AID 2098;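 active means more than half of replicate wells show activity change below -50%, luminescence cut by over half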;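 further: luciferase reports HSF-1 transcriptional activity via heat shock element; 0% = median of DMSO wells and -100% = zero luminescence signal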
HSF1 activator – increases HSF-1 driven luciferase reporter signal | NIH3T3-HGL HSF-1 luciferase reporter, MG132, 8 h; 100% = twice DMSO control signal | activation, % at 9 µM | actives 1.7% (n = 300,000) | AID 504408;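 active means mean replicate activation of at least 50% with a set share of replicates each reaching 50%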;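 further: 0% = median of the neutral control wells and 100% = twice that signal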
HCV NS3 hel inh – inhibitors of Hepatitis C virus NS3 helicase. NS3 helicase DNA unwinding, Cy5 molecular beacon fluorescence. inhibition, % at 10.9 µM. actives 0.56% (n = 290,000). AID 1800;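 active means inhibition above the mean of all tested compounds plus 3 SD, set per campaign, cut at about 35% in these data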;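 further: 0% = DMSO wells and 100% = thioflavine S control wells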
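Assay system: hepatitis C virus NS3 helicase domain fragment enzyme. Also added: annealed dual-labelled DNA beacon duplex, ATP-started. Timing: 1 h reaction at 25 °C, ATP-initiated. Technique: Cy5 fluorescence at 0 and 60 min, beacon hairpin quenching. Evaluation: % inhibition of unwinding. Replication: one well per compound.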
The depositor's hits bear a star; . = no result given.

SMILES | Hep lipid drop | HSP90 inh | HSF1 inh | HSF1 activator | HCV NS3 hel inh
CCN(Cc1ccccc1)C(=S)NC(=O)c1ccccc1Br | 5.8 | -0.3 | 0.7 | -0.7 | -2.2
CCCC(C(=O)Nc1ccncc1)c1ccccc1 (centres undefined) | 10.2 | -3.2 | -3.8 | 4.2 | -7.6
CCc1cc(C(c2ccc(F)cc2)N2CCOCC2)c(NC(=O)c2ccccc2)s1 (centres undefined) | . | 1.9 | 34.8 | 63.1* | -11.1
CC1=NN(c2ccccc2)C(=O)/C1=C/C=C/c1ccccc1 | 2.2 | -3.5 | 6.0 | 10.2 | 9.1
CCc1ccc(NC2=NCC(c3ccccc3)S2)cc1 (centres undefined) | -15.0 | 3.3 | 35.3 | 56.5* | -40.5
COc1cccc(C(C(=O)NC2CCCC2)N(C(=O)CNC(=O)c2ccco2)c2cccnc2)c1 (centres undefined) | 25.0 | 0.7 | -2.8 | -6.6 | -7.0
Cc1ccc(C(=O)/C=C/c2cn(CN3CCN(C)CC3)c3ccccc23)cc1 | -1.7 | 5.4 | 25.5 | 59.7* | -8.0
Nc1cc(C(F)(F)F)ccc1NCCc1ccccn1 | . | 1.6 | 5.9 | 26.3 | 9.0
Cc1cc(C)nc(/N=C(\N)Nc2ccc3c(c2)OCCO3)n1 | 0.2 | -2.8 | -54.5* | -59.6 | 5.0
NS(=O)(=O)c1ccc(-c2ccc(/C=N/NC(=O)c3ccccc3O)o2)cc1 | -13.0 | 1.1 | -36.7 | -50.4 | -5.6
Cc1cccc(NC(=O)c2cnccn2)c1 | -9.1 | -1.1 | 2.2 | 7.5 | 3.8
Cc1cc(=O)[nH]c(N/N=C/c2ccc(O)c(O)c2)n1 | 0.8 | -0.2 | 17.2 | 61.5* | 4.3
Cc1ccc(NC(=O)Cn2cc(C(F)(F)F)cc(Cl)c2=O)cc1S(=O)(=O)N1CCCCC1 | . | . | 10.7 | 9.5 | .
CC(=O)Nc1cccc(-c2nc3ccccc3o2)c1 | 0.0 | -2.2 | 21.8 | 73.2* | 2.9
CC1CC(C)CN(C(=O)CCS(=O)(=O)c2ccc3c(c2)NC(=O)CS3)C1 (centres undefined) | -8.7 | -1.7 | 31.2 | 85.0* | 0.7
Cn1c(NC(=O)CCC2CCCCC2)cc(=O)n(C)c1=O | . | -1.9 | 35.6 | 55.0* | 5.6
O=C(COc1cccnc1[N+](=O)[O-])NCc1ccc(F)cc1 | -7.3 | 2.8 | 2.6 | 16.6 | 12.4
O=C(Nc1ccccc1O)c1cccc(S(=O)(=O)Nc2ccccc2O)c1 | . | . | 78.6 | 123.4* | .
COc1ccc(/C=C/C(=O)NC(=S)NCc2ccccc2)cc1OC | 0.0 | 7.7 | 31.4 | 67.5* | -9.3
CC(Oc1ccc2c(-c3ccccc3)cc(=O)oc2c1)C(=O)O (centres undefined) | . | 1.6 | . | . | -16.0
Cc1ccc(OCC(=O)Nc2ccc3c(c2)OCCO3)cc1C | 15.3 | 7.5 | -62.8* | -58.6 | 7.5
CC(=O)N1CCC(=NNC(=O)c2cccs2)CC1 | -4.0 | -11.3 | 18.8 | 54.5* | 4.3
COc1cccc(C(=O)Nc2ccncc2)c1OC | -11.5 | -5.2 | 1.4 | 16.0 | -5.6
COc1ccc(N2C(=O)CC(NNc3nc4ccccc4s3)C2=O)cc1 (centres undefined) | -6.0 | -2.4 | 59.6 | 113.7* | -5.7
CC(=O)Nc1cccc(-c2csc(Nc3ccc(C)cn3)n2)c1 | 20.0 | 5.5 | 35.1 | 67.2* | -5.1
SMILES | Hep lipid drop | HSP90 inh | HSF1 inh | HSF1 activator | HCV NS3 hel inh
CC1(C(=O)O)CCC(C(=O)Nc2ccc(OC(F)(F)Cl)cc2)C1(C)C (centres undefined) | -23.2 | -3.7 | -5.4 | -2.8 | 2.9
Oc1ccc(Br)cc1/C=N/n1c(-c2ccccc2)n[nH]c1=S | -0.8 | 1.1 | -5.4 | 24.6 | 26.7
COc1ccc(C2(c3ccc(OC)cc3)NC(=O)N(CC(=O)NC3CCCC3)C2=O)cc1 | . | . | -3.9 | -3.6 | .
O=C(Nc1ccccc1)N1CCc2ccccc2C1 | -2.8 | 1.5 | 16.7 | -6.4 | 7.7
O=C(OCn1ncc(Br)c(Br)c1=O)c1c(F)cccc1F | -12.0 | 3.3 | -95.2* | -95.7 | 0.1
CCOc1ccc(CCNC(=O)CS(=O)Cc2nc(-c3ccc(C)cc3)oc2C)cc1OCC (centres undefined) | 45.9 | -2.1 | 1.2 | -1.3 | -1.5
O=C(O)c1ccc(NC(=O)C2C3CCC(O3)C2C(=O)O)cc1 (centres undefined) | -0.3 | -2.1 | -9.4 | 7.0 | 8.1
COc1ccc(CNC(=O)CCCCCn2c(SCC#N)nc3cc4c(cc3c2=O)OCO4)cc1 | 56.3* | 1.7 | 0.1 | -0.4 | 10.8
Cc1ccccc1-c1ccc(=O)n(CC(=O)Nc2ccc(C(=O)N3CCCC3)cc2)n1 | . | -0.8 | -11.8 | 12.9 | -3.0
Cc1ccc(C#N)c(SCc2ccccc2F)n1 | -25.1 | 0.6 | 11.8 | 36.3 | -9.7
CC(=O)c1cccc(CN2CCCC(CCC(=O)NCc3ccc(F)c(F)c3)C2)c1 (centres undefined) | -5.9 | 1.3 | -1.1 | -12.0 | -5.3
O=C(c1ccc([N+](=O)[O-])cc1)N1CCN(c2ncc(Br)cn2)CC1 | 7.7 | -4.0 | -75.8* | -82.2 | -7.1
Cc1nc(Nc2ccccc2)sc1C(=O)c1ccc(F)cc1 | 0.1 | -1.8 | 8.1 | 31.4 | -5.4
COCCN(C(=O)c1csnn1)C(C(=O)NC1CCCC1)c1ccccc1F (centres undefined) | 11.7 | 1.5 | 3.7 | 19.8 | 0.1
CN(C(=O)CS(=O)(=O)c1cn(CC(=O)N2CCCC2)c2ccccc12)c1ccccc1 | -26.8 | 0.5 | -3.5 | -13.7 | 0.5
CCOC(=O)CN(C(=O)COc1ccc2c(C)cc(=O)oc2c1)c1ccc(OCC)cc1 | -12.6 | -2.0 | -1.2 | -23.7 | -6.5
CCc1c(C)nn(C(=O)/C(C#N)=C\N(C)C)c1C | 1.9 | -5.3 | 3.8 | 8.7 | 2.3
Cc1cccc(C2N=C(N)Nc3nc4ccccc4n32)c1 (centres undefined) | 8.4 | -1.5 | 7.5 | 41.6 | -10.2
CCOC(=O)c1nnn(CC(=O)NC(=O)Nc2ccc(F)cc2)c1C(=O)OCC | 39.2 | -2.7 | -71.6* | -78.5 | 5.4
CC(C)(C)Cc1nnc(NC(=O)c2ccc3c(c2)OCO3)s1 | 20.3 | -2.0 | 25.8 | 58.1* | 4.9
CCC1Nc2ncnc(N3CCN(c4ccccn4)CC3)c2N(Cc2ccc(Cl)cc2)C1=O (centres undefined) | . | . | 4.4 | 8.9 | .
CCOC(=O)c1ccc(NC(=S)N2CCCC(C(=O)N3CCCC3)C2)cc1 (centres undefined) | 19.1 | -4.7 | -17.3 | -33.8 | 4.9
CC(=O)Oc1ccc(Cl)cc1/C=C/c1ccc2ccccc2n1 | 14.0 | -6.4 | 46.1 | 60.2* | -7.9
CC(=O)c1ccc(NC(=O)COc2ccc3c(c2)OCO3)cc1 | 1.4 | 2.2 | 17.2 | 55.8* | 5.9
CCOc1ccc(CCNC(=O)CN(C)S(=O)(=O)c2ccc3c(c2)CCC(=O)N3)cc1OCC | . | -1.6 | -54.3* | -65.1 | -1.1
Cc1ccc(Cn2cccc(-c3nc4ccccc4s3)c2=O)cc1 | -11.6 | -1.5 | 52.6 | 105.7* | 11.0
COc1ccc(NC(=O)c2cc(-c3cc(C)c(C)cc3O)n[nH]2)c(OC)c1 | 9.9 | -9.7 | 11.2 | 6.1 | 10.0
O=C(CSc1cccc[n+]1[O-])c1cc(Cl)ccc1Cl | -0.7 | 1.1 | 122.1 | 169.8* | 9.3

Screens as filed in PubChem.
